Assay outcomes deposited in PubChem by Broad Institute.
S100A4 MyoIIA: S100A4-myosin IIA interaction inhibition; 0.14% of 360,000 active; inhibition, % at 10.7 µM; S100A4/TAMRA-MyoIIA peptide fluorescence polarization; AID 652163;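 active means mean inhibition of at least 70% across replicates, with every replicate also reaching that level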
Target sequence (P26447 whole entry, looked up): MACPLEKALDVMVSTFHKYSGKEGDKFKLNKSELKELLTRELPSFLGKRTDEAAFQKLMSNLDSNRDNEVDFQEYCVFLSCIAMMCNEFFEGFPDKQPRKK
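Material: S100A4 monomer protein / Buffer or medium: 50 mM HEPES pH 7.2, 10 mM CaCl2, 100 mM KCl / Times: 5 min incubation before reading / Benchmarks: neutral control DMSO, positive control TFP / Reagent: labelled myosin peptide probe, 5 nM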
SIRT5 block: sirtuin-5 (human) deacylase inhibition. Q9NXA8. Purified SirT5, succinyl-peptide AMC, trypsin-coupled fluorescence. inhibition, % at 15 µM. 1.1% of 330,000 active. AID 652115; in the data active means inhibition above about 15%
Target sequence (Q9NXA8 whole entry, looked up): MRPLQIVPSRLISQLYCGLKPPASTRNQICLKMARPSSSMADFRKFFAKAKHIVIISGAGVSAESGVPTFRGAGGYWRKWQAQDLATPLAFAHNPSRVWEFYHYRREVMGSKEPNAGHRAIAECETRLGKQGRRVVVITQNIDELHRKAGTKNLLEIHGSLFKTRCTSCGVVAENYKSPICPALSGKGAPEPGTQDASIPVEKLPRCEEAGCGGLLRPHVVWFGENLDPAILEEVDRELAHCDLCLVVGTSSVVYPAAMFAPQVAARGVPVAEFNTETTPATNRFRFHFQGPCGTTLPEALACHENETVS
Ecoli rRNA inh: inhibitors of bacterial rRNA selective over humanized ribosomes; GFP signal change (wild-type ribosome), % (test concentration not listed); E. coli WT GFP vs humanized-ribosome RFP mutants, fluorescence, 24 h; hits give low values; DMSO median 0, no signal -100; 1.6% of 350,000 active;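 active means significant combined selectivity score with lowered wild-type GFP, culture density cut under 30%, mutant RFP and density less affected; inactive means any of these conditions unmet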
Cneo AK release: Cryptococcus neoformans lysis via adenylate kinase release; lysis activity, % at 15 µM; 0.2% of 360,000 active; C. neoformans lysis, adenylate kinase release luminescence, 4 h; normalised: neutral wells 0, clomiphene wells 100;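 active means mean lysis activity across replicates of at least 80%, whatever share of replicates individually reach that level; inactive means mean lysis activity below 80%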
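Test system: log-phase Cryptococcus neoformans yeast cells; Quantity: yeast cell density of 5 × 10^6 cells/mL; Buffer or medium: YPD; Doses: single compound concentration per well; Timing: 4 h at 37 °C static, read 1 h later; Measured by: AK luminescence; Read-out basis: lysis from increased AK signal; Control set: Clomiphene as positive control.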
Statin myotox sup: protects C2C12 myotubes from simvastatin toxicity. ATP luminescence, 48 h; scaled: DMSO 0, geranylgeraniol control 100. rescue of ATP level, % at 7.49 µM. 0.78% of 330,000 active;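 active means mean ATP rescue above about 67%, or every replicate alone reaching that limit, limit read from the data, passing the limit was not always enough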;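 further: myotubes were challenged with 10 µM simvastatin during compound exposure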
PGC1a acetyl inh: modulators of PGC1a acetylation. 0.17% of 350,000 active. U2OS PGC1a acetylation, AlphaScreen anti-acetyl-lysine; with virally co-expressed GCN5 acetyltransferase. inhibition, % at 15.6 µM;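 active means every replicate shows inhibition of at least 40%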;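 further: 0% = neutral control wells and 100% = positive control wells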
Numbers without * were called inactive. Most compounds without a hit are left out; they make up all but 3% or so of the library.

For C[C@@H]1CCCCO[C@@H](CN(C)S(C)(=O)=O)[C@H](C)CN([C@H](C)CO)C(=O)c2cc(NC(=O)Nc3cccc4ccccc34)ccc2O1 the results were S100A4 MyoIIA 12, SIRT5 block 0, Ecoli rRNA inh -1, Cneo AK release 1 and PGC1a acetyl inh 1.
O=C(Nc1ccccc1C(=O)O)c1cc(S(=O)(=O)Nc2ccccc2)ccc1Cl was read as S100A4 MyoIIA 2, SIRT5 block 23*, Ecoli rRNA inh -12, Cneo AK release 3, Statin myotox sup 5 and PGC1a acetyl inh -1.
`C[C@@H]1CN([C@@H](C)CO)C(=O)c2cccc(NC(=O)Nc3ccccc3)c2O[C@@H]1CN(C)CC1CCCCC1` gave S100A4 MyoIIA 5, SIRT5 block 9, Ecoli rRNA inh 3, Cneo AK release -3 and Statin myotox sup 37.
`O=C(NC[C@H]1CC[C@H]2[C@H](CN2Cc2nccs2)O1)C1CCC1` gave S100A4 MyoIIA -3, SIRT5 block 4 and PGC1a acetyl inh 7.
`COc1ccc2oc(=N)c(C(=O)NCc3ccccc3)cc2c1` gave S100A4 MyoIIA 1, SIRT5 block 20*, Ecoli rRNA inh 12, Cneo AK release 0, Statin myotox sup 5 and PGC1a acetyl inh -3.
`CC(=O)N1c2ccc(S(=O)(=O)NCCC(=O)NCc3ccc(N(C)C)cc3)cc2CC1C` (centres undefined) gave S100A4 MyoIIA -2, SIRT5 block 2, Ecoli rRNA inh 2, Cneo AK release 0, Statin myotox sup 92* and PGC1a acetyl inh -6.
CCc1ccc2c(c1)C(c1ccc(N3CCOCC3)cc1)=NNC(c1ccncc1)=N2 was read as S100A4 MyoIIA -23, SIRT5 block -6 and Ecoli rRNA inh -18*.
`Cc1nnc(Sc2nc3c(c(=O)n(C)c(=O)n3C)n2Cc2ccccc2Cl)s1` gave Cneo AK release 1, Statin myotox sup 118* and PGC1a acetyl inh 10.
For N#Cc1c(-c2ccco2)ccn(Cc2cccc(F)c2)c1=O the results were S100A4 MyoIIA 3, SIRT5 block -2, Ecoli rRNA inh -17*, Cneo AK release 1, Statin myotox sup -3 and PGC1a acetyl inh 5.
`O=C(c1cccc(F)c1)N1CC[C@H]2[C@H](CO)Nc3ccc(-c4ccc(F)cc4)cc3[C@H]21` gave S100A4 MyoIIA 102*, SIRT5 block 8, Ecoli rRNA inh -59, Cneo AK release 32, Statin myotox sup -16 and PGC1a acetyl inh 3.
Screening Cc1cc(/C=C2/NC(=O)NC2=O)c(C)n1-c1ccncc1 returned S100A4 MyoIIA -5, SIRT5 block -2, Ecoli rRNA inh -28*, Cneo AK release 1 and Statin myotox sup -2.
Screening CN1c2ccccc2-c2nc3ccccc3n2C1c1ccncc1 (centres undefined) returned S100A4 MyoIIA 1, SIRT5 block -2, Ecoli rRNA inh -23*, Cneo AK release 0 and PGC1a acetyl inh -11.
`C[C@@H]1CN([C@@H](C)CO)C(=O)c2cccc(N(C)C)c2O[C@H]1CN(C)C(=O)Nc1ccc(C(F)(F)F)cc1` gave S100A4 MyoIIA 3, Ecoli rRNA inh -4, Cneo AK release 99*, Statin myotox sup 27 and PGC1a acetyl inh 8.
Screening CN(c1ccccc1)S(=O)(=O)c1cccc(NC(=O)COc2ccccc2)c1 returned S100A4 MyoIIA 1, SIRT5 block 5, Cneo AK release -1, Statin myotox sup 1 and PGC1a acetyl inh -13.
For COc1ccc(N2CCN(C(=O)c3cc4cc(Cl)ccc4[nH]3)CC2)cc1 the results were S100A4 MyoIIA -4, SIRT5 block 18*, Ecoli rRNA inh 4, Cneo AK release -2 and Statin myotox sup 19.
`Cc1noc(C)c1S(=O)(=O)Nc1ccc2c(c1)C(=O)N([C@@H](C)CO)C[C@H](C)[C@@H](CN(C)S(=O)(=O)c1c(C)noc1C)OCCCC[C@H](C)O2` gave S100A4 MyoIIA -1, SIRT5 block 9, Ecoli rRNA inh 3, Cneo AK release 3 and PGC1a acetyl inh 4.
For COCC(=O)N(C)C[C@@H]1Oc2cc(C#CC3CCCC3)ccc2S(=O)(=O)N([C@H](C)CO)C[C@@H]1C the results were Ecoli rRNA inh -3, Statin myotox sup 31 and PGC1a acetyl inh 20.
For COc1ccc(N(C(=O)c2snc(C(N)=O)c2N)C(C(=O)NC2CCCCC2)c2ccc(C)o2)cc1 (centres undefined) the results were S100A4 MyoIIA -3, SIRT5 block -6, Ecoli rRNA inh 6, Cneo AK release 1, Statin myotox sup 75* and PGC1a acetyl inh -62.
`Cc1ccc(S(=O)(=O)N(C)C[C@@H]2OCCCC[C@H](C)Oc3ccc(NS(=O)(=O)c4cccs4)cc3C(=O)N([C@H](C)CO)C[C@H]2C)cc1` gave S100A4 MyoIIA -14, SIRT5 block 12, Ecoli rRNA inh -1, Cneo AK release -2 and PGC1a acetyl inh -13.
CCOc1ccc(N2C(=O)C3C(C2=O)C3(c2ccccc2)c2ccccc2)cc1 (centres undefined) was read as S100A4 MyoIIA 1, SIRT5 block -4, Ecoli rRNA inh -14, Cneo AK release 4 and PGC1a acetyl inh 5.
Screening Cc1cc(C)cc(NC(=O)Nc2ccc3c(c2)N(C)C(=O)CS3)c1 returned S100A4 MyoIIA 3, Ecoli rRNA inh -2, Cneo AK release -5, Statin myotox sup -2 and PGC1a acetyl inh -15.
Cc1ccc(/C=C/C(=O)O)cc1S(=O)(=O)N1CCc2ccccc21 was read as S100A4 MyoIIA -2, SIRT5 block 0, Ecoli rRNA inh -32*, Cneo AK release 2 and Statin myotox sup 3.
Screening O=C(O)C(Cc1ccccc1)N1C(=O)/C(=C/C=C/c2ccco2)SC1=S (centres undefined) returned S100A4 MyoIIA -86, SIRT5 block 45*, Ecoli rRNA inh 14, Cneo AK release 0, Statin myotox sup 2 and PGC1a acetyl inh 6.
`O=C(C[C@H]1C=C[C@H](NS(=O)(=O)c2ccc(F)cc2)[C@H](CO)O1)N1CCC(Cc2ccccc2)CC1` gave S100A4 MyoIIA 22, SIRT5 block 1, Ecoli rRNA inh -2, Cneo AK release 60, Statin myotox sup 13 and PGC1a acetyl inh -5.
Screening C[C@H]1CN([C@@H](C)CO)C(=O)Cc2cc(NS(=O)(=O)c3cn(C)cn3)ccc2O[C@@H]1CN(C)Cc1ccc(-c2ccccc2)cc1 returned S100A4 MyoIIA -23, SIRT5 block -6, Ecoli rRNA inh 7, Statin myotox sup 88* and PGC1a acetyl inh 0.
For N#Cc1sc2nc3c(c(-c4ccco4)c2c1N)CCCC3 the results were Cneo AK release 1, Statin myotox sup 98* and PGC1a acetyl inh 4.
For COc1cc2c(cc1OC)C(c1ccc3c(c1)Cc1ccccc1-3)OC(=O)C2 (centres undefined) the results were S100A4 MyoIIA 6, Ecoli rRNA inh -23*, Cneo AK release -1, Statin myotox sup -11 and PGC1a acetyl inh -32.
For C=CCn1c(SCC(=O)c2ccc(O)c(O)c2)nnc1-c1ccc(OC)cc1 the results were S100A4 MyoIIA 4, SIRT5 block -2, Ecoli rRNA inh 3, Cneo AK release 0, Statin myotox sup 14 and PGC1a acetyl inh -10.
